Here are results for seven compounds from ChEMBL document CHEMBL1154634, “Tea catechins inhibit hepatocyte growth factor receptor (MET kinase) activity in human colon cancer cells: kinetic and molecular docking studies” (J Med Chem, 2009).

The target of data set [1] is T1, Hepatocyte growth factor receptor (Homo sapiens, UniProt P08581). The data set can be described thus: Inhibition of MET kinase. An outline of the steps:
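Cell-free MET kinase activity assay run over a range of inhibitor concentrations; IC50 taken as the concentration giving 50% inhibition of kinase activity; data as mean ± SD, n = 3.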

The target in data set [2] is T1, Hepatocyte growth factor receptor. The experiment in a line: Inhibition of hepatocyte growth factor-induced MET phosphorylation in human HCT116 cells at 5 uM after 30 mins by immunoblot. In kind it is cell-based. An outline of the steps:
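Whole-cell lysates immunoblotted for phospho-MET and total MET, with β-actin as loading control; densitometry with phospho-MET normalized to total MET.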
In general terms: Immunoblotting shows a protein as a band on a membrane.

Data set [3] has the same target. The data set can be described thus: Inhibition of MET kinase by Dixon plot analysis. The method in brief: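 MET kinase activity measured at several inhibitor concentrations; Dixon plot (1/V versus [I]) and Cornish-Bowden plot ([S]/V versus [I]) used to assign inhibition type; Ki derived by linear regression of the Dixon plot.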
The next data set concerns Homo sapiens. The experiment in a line: Plasma concentration in po dosed human. It is filed as ADME, organism-based. The following applies: in vivo.
The next data set relates to Mus musculus. The data set can be described thus: Plasma concentration in po dosed mouse. Conditions: in vivo. It is filed as ADME, organism-based.

SMILES strings stand for the structures. Calls of active or inactive are those of the source. No cut-off for these calls is given here.

What is called IC50 is the concentration needed to halve the response being measured. A higher IC50 goes with weaker potency in that assay. A word on the Ki: it is the equilibrium dissociation constant of an inhibitor or competing ligand from its target. Low values mean tighter binding, high ones weaker binding.

T1 sequence (P08581 whole entry): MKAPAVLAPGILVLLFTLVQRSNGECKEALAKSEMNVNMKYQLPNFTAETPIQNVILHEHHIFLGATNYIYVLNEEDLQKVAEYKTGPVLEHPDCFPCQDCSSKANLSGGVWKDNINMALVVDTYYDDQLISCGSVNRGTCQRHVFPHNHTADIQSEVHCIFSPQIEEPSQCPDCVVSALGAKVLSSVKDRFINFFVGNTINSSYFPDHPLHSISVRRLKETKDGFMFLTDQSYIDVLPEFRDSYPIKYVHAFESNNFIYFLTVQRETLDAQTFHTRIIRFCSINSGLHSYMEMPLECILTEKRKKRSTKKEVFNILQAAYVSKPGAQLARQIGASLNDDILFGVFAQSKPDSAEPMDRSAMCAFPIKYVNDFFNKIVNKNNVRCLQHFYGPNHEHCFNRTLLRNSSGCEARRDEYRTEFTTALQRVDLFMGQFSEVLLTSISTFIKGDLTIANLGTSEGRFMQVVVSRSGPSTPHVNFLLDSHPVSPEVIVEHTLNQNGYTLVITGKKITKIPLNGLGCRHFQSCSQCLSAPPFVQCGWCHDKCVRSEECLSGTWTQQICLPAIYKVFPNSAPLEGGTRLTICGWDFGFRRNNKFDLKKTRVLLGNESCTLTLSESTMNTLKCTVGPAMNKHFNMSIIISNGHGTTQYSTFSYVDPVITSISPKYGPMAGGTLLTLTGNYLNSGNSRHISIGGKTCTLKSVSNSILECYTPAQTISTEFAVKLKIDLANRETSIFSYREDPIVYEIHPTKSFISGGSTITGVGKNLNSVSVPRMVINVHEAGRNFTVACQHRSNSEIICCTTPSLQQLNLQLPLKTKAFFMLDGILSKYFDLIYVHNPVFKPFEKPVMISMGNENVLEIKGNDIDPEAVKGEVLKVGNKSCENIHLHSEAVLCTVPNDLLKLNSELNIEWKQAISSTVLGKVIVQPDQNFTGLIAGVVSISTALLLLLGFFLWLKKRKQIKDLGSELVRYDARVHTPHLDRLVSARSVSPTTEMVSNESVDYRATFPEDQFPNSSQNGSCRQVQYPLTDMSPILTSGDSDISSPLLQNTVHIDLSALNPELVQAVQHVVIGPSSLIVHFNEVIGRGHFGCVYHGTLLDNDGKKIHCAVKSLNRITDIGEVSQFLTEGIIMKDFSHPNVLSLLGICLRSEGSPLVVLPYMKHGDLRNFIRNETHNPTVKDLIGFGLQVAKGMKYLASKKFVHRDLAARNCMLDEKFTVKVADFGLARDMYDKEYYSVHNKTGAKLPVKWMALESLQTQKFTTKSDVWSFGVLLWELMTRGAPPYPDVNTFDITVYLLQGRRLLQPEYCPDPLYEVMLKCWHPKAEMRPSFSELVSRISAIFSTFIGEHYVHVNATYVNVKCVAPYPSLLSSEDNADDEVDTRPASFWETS

As to `O=C(O)c1cc(O)c(O)c(O)c1`, the inhibition entry in data set [1] was “inactive”.
`O=C(O[C@@H]1Cc2c(O)cc(O)cc2O[C@@H]1c1cc(O)c(O)c(O)c1)c1cc(O)c(O)c(O)c1` [EPIGALOCATECHIN GALLATE]: the inhibition entry in data set [2] is “Active”. Further, the midpoint of inhibition in data set [1], the IC50, lay at 10 µM. The affinity in data set [3] corresponds to a Ki of 3.3 µM. Besides, the concentration came to 7.5 µM in the data set with Homo sapiens and 9 µM with Mus musculus.
Turning to `Oc1cc(O)c2c(c1)O[C@H](c1cc(O)c(O)c(O)c1)[C@H](O)C2`, in data set [1], the inhibition result is “inactive”.
As to `O=C(O[C@@H]1Cc2c(O)cc(O)cc2O[C@@H]1c1ccc(O)c(O)c1)c1cc(O)c(O)c(O)c1` [EPICATECHIN GALLATE], in data set [2], the inhibition result is “Active”. In addition, 10 µM corresponded to half-maximal inhibition in data set [1] (IC50).
As for `O=C(O[C@@H]1Cc2c(O)cc(O)cc2O[C@H]1c1cc(O)c(O)c(O)c1)c1cc(O)c(O)c(O)c1` [GALLOCATECHIN GALLATE], in data set [2], the inhibition entry was “Active”. In data set [1], this compound returned an IC50 of 10 µM.
For `Oc1cc(O)c2c(c1)O[C@H](c1ccc(O)c(O)c1)[C@H](O)C2`, the inhibition result in data set [1] is “inactive”.
On to `Oc1cc(O)c2c(c1)O[C@@H](c1ccc(O)c(O)c1)[C@H](O)C2`, for which the inhibition result in data set [1] was “inactive”.
